Laboratory results: ChEMBL document CHEMBL2401731, “Synthesis and pharmacological evaluation of 2-aryloxy/arylamino-5-cyanobenzenesulfonylureas as novel thromboxane A₂ receptor antagonists” (Eur J Med Chem, 2013)
pIC50: −log10 of the molar value. Calls of active or inactive are those of the source. The calls are words filed in the database; no cut-off is given here.

Key:
Thromboxane A2 receptor [1] = target: T1, Thromboxane A2 receptor (Homo sapiens, UniProt P21731); experiment: Antagonist activity at human thromboxane A2 receptor beta over-expressed in HEK293 cells assessed as inhibition of U-46619-induced intracellular calcium mobilization mobilization by fluorescence assay; format: functional, cell-based
T1 sequence (P21731 whole entry): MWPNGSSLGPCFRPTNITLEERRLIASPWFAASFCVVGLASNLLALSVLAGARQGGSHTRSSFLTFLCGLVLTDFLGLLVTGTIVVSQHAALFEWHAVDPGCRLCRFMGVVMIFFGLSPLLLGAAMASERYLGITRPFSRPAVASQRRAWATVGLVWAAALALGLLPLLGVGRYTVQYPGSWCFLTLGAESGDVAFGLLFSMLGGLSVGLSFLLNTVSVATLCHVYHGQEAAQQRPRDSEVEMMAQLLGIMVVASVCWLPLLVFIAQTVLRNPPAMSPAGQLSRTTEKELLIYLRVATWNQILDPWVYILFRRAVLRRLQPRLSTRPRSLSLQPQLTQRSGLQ
Summary of the method: (§1)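 HEK293 cells stably expressing HA-tagged TPα or TPβ, grown in DMEM/10% FBS. Trypsinized cells washed in Krebs-HEPES buffer, pH 7.4, loaded 1 h with Fluo-4/AM, rinsed, 150,000 cells/well. Compound at 10^-9 to 10^-5 M final, then stimulated with U-46619. Fluorescence read at 538 nm, calibrated to [Ca2+]i with Triton X-100/EGTA. IC50 from concentration-response curves, three independent experiments.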

Thromboxane A2 receptor [2] = target: T1, Thromboxane A2 receptor; experiment: Antagonist activity at human thromboxane A2 receptor alpha over-expressed in HEK293 cells assessed as inhibition of U-46619-induced intracellular calcium mobilization by fluorescence assay; format: functional, cell-based; summary of the method: as §1
Platelet = experiment: Antiplatelet activity against human platelets assessed as inhibition of U-46619-induced platelet aggregation at 10 uM after 1 min; format: functional, cell-based
Homo sapiens = organism: Homo sapiens; experiment: Selectivity index, ratio of IC50 for human thromboxane A2 receptor alpha to IC50 for human thromboxane A2 receptor beta
Summary of the method: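 IC50 at TPα divided by IC50 at TPβ. Both IC50s come from U-46619-stimulated Fluo-4 calcium mobilization in HEK293 cells stably expressing each isoform. Mean ± SD of three separate experiments.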

[3] = Antiplatelet activity against human platelets assessed as inhibition of U-46619-induced platelet aggregation at 1 uM after 1 min; format: functional, cell-based
Summary of the method: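 Human platelet-rich plasma is taken from donors free of medication for at least 14 days, obtained at 100×g for 10 min, and adjusted to […] with platelet-poor plasma. Platelets incubated with test sample or 0.1% DMSO at 37 °C for 1 min, then U-46619 added to trigger aggregation. Aggregation measured by light transmission. Means ± SD, n ≥ 2.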

SMILES	pIC50 (Thromboxane A2 receptor [1])	pIC50 (Thromboxane A2 receptor [2])	Ratio IC50 (Homo sapiens)	pIC50 [3]	inhibition (Platelet)
Cc1ccc(Nc2ccc(C#N)cc2S(=O)(=O)NC(=O)NC(C)C)cc1	5.37	5.39	0.9		Active
CC(C)NC(=O)NS(=O)(=O)c1cc(C#N)ccc1Oc1ccc(I)cc1	5.02	5.02	1		
CC(C)NC(=O)NS(=O)(=O)c1cc(C#N)ccc1Oc1ccc(Cl)cc1	5.07	5.02	1.1		
Cc1cccc(Oc2ccc(C#N)cc2S(=O)(=O)NC(=O)NC(C)C)c1	5.77	5.62	1.4		Active
CC(C)(C)NC(=O)NS(=O)(=O)c1cc(C#N)ccc1Oc1ccc(F)cc1	5.41	5.36	1.2		
CC(C)(C)NC(=O)NS(=O)(=O)c1cc(C#N)ccc1Oc1ccc(Cl)cc1	5.28	5.25	1.1		
CCCCCNC(=O)NS(=O)(=O)c1cc(C#N)ccc1Oc1ccc(Cl)cc1	5.06	5.06	0.9		
Cc1cccc(Oc2ccc(C#N)cc2S(=O)(=O)NC(=O)NC(C)(C)C)c1	6.16	5.98		6.15	Active
Cc1ccccc1Nc1ccc(C#N)cc1S(=O)(=O)NC(=O)NC(C)(C)C	5.32	5.56		6.01	Active
Cc1ccc(Nc2ccc(C#N)cc2S(=O)(=O)NC(=O)NC(C)(C)C)cc1	5.98	6.07		6.30	Active
CCCCCNC(=O)NS(=O)(=O)c1cc(C#N)ccc1Oc1ccccc1C	5.75	5.65	1.3		Active
CCCCCNC(=O)NS(=O)(=O)c1cc(C#N)ccc1Oc1ccc(F)cc1	5.02	5.03	0.9		
CCCCCNC(=O)NS(=O)(=O)c1cc(C#N)ccc1Nc1ccc(F)cc1	5.19	5.17	1.05		
CC(C)NC(=O)NS(=O)(=O)c1cc(C#N)ccc1Oc1ccc(Br)cc1	5.04	5.02	1		
Cc1cccc(Nc2ccc(C#N)cc2S(=O)(=O)NC(=O)NC(C)(C)C)c1	5.66	5.80	0.7	6.14	Active
CC(C)(C)NC(=O)NS(=O)(=O)c1cc(C#N)ccc1Oc1ccc(Br)cc1	5.27	5.23	1.1		
CCCCCNC(=O)NS(=O)(=O)c1cc(C#N)ccc1Oc1ccc(Br)cc1	5.02	5.07	0.9		

Continued, in another order:

pIC50 (Thromboxane A2 receptor [1])	pIC50 (Thromboxane A2 receptor [2])	Ratio IC50 (Homo sapiens)	pIC50 [3]	SMILES	inhibition (Platelet)
5.87	5.52	2.3		Cc1ccc(Oc2ccc(C#N)cc2S(=O)(=O)NC(=O)NC(C)C)cc1	Active
5.11	5.50	0.4		CCCCCNC(=O)NS(=O)(=O)c1cc(C#N)ccc1Nc1ccccc1C	Active
5.04	5.02	1		Cc1cccc(Nc2ccc(C#N)cc2S(=O)(=O)NC(=O)NC(C)C)c1	Active
5.63	5.53	1.3		CCCCCNC(=O)NS(=O)(=O)c1cc(C#N)ccc1Nc1cccc(C)c1	Active
5.31	5.33	0.95		CC(C)(C)NC(=O)NS(=O)(=O)c1cc(C#N)ccc1Nc1ccc(F)cc1	
6.21	6.15	1.1	6.29	Cc1ccc(Nc2ccc([N+](=O)[O-])cc2S(=O)(=O)NC(=O)NC(C)(C)C)cc1	
4.99	5.14	0.7		Cc1ccccc1Nc1ccc(C#N)cc1S(=O)(=O)NC(=O)NC(C)C	Active
5.83	5.43		6.02	Cc1ccccc1Oc1ccc(C#N)cc1S(=O)(=O)NC(=O)NC(C)(C)C	Active
5.26	5.26	0.9		CC(C)(C)NC(=O)NS(=O)(=O)c1cc(C#N)ccc1Oc1ccc(I)cc1	
5.03	5.02	1		CC(C)NC(=O)NS(=O)(=O)c1cc(C#N)ccc1Oc1ccc(F)cc1	
5.02	5.02	1		CCCCCNC(=O)NS(=O)(=O)c1cc(C#N)ccc1Oc1ccc(I)cc1	
5.11	5.09	1.04		CC(C)NC(=O)NS(=O)(=O)c1cc(C#N)ccc1Nc1ccc(F)cc1	
5.21	5.06	1.4		Cc1ccccc1Oc1ccc(C#N)cc1S(=O)(=O)NC(=O)NC(C)C	Active
5.69	5.98	0.5		CCCCCNC(=O)NS(=O)(=O)c1cc(C#N)ccc1Nc1ccc(C)cc1	Active
6.20	6.05	1.4		CCCCCNC(=O)NS(=O)(=O)c1cc(C#N)ccc1Oc1ccc(C)cc1	Active
6.17	5.88	2		CCCCCNC(=O)NS(=O)(=O)c1cc(C#N)ccc1Oc1cccc(C)c1	Active
6.17	6.12		6.19	Cc1ccc(Oc2ccc(C#N)cc2S(=O)(=O)NC(=O)NC(C)(C)C)cc1	Active
